Screens as filed in PubChem BioAssay.
SENP6 inh: inhibitors of human SENP6 protease; inhibition, % at 10 µM; AID 2599; Q9GZR1; Recombinant SENP6 catalytic domain, aminoluciferin luminescence; actives 1.8% (n = 330,000);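 active = inhibition above about 50% at the single tested dose, limit read from the data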;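 note: plate controls were DMSO wells with enzyme for no effect and DMSO wells lacking enzyme for full effect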
Apaf-1 inh: human Apaf-1 inhibition; O14727; reconstituted apoptosome caspase-3 activity, DEVD-Rh110 fluorescence; inhibition, % at 20 µM; actives 0.71% (n = 330,000); active = inhibition of at least 40% at 20 µM;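 note: plate controls were DMSO wells for no effect and DEVD-CHO caspase inhibitor wells for full effect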
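System: Apoptosome proteins | Medium: Hepes pH 7.5 with detergent and BSA | Also added: Cytochrome c trigger plus (Z-DEVD)2-Rh110 caspase-3 substrate | Incubation: 30 min compound preincubation, 50 min activation, room temperature | Detection: Rhodamine 110 fluorescence at Ex 480/Em 540 nm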
UBC13 inh: human UBC13 polyubiquitination inhibition; actives 0.47% (n = 330,000); UBC13 polyubiquitin chain formation, TR-FRET; P61088; inhibition, % at 20 µM; AID 485273; in the data active = inhibition above about 45%, passing the limit was not always enough
SENP8 block-1: SENP8 (human) protease inhibition; Q96LD8; recombinant SENP8, Nedd8 substrate fluorescence; inhibition, % at 20 µM; actives 0.64% (n = 360,000); in the data active = inhibition mostly above about 40%, no sharp cut-off; inactive = mostly below about 27%
Target sequence (Q96LD8 whole entry, looked up): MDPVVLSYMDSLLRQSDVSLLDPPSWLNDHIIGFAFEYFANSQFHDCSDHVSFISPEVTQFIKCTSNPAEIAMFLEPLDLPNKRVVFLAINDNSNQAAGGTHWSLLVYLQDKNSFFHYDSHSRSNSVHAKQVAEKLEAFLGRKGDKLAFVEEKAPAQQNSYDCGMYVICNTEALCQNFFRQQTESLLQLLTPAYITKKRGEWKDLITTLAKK
SENP7 inh: inhibitors of human SENP7 protease. Q9BQF6. recombinant SENP7, Z-RLRGG-aminoluciferin luminescence, 40 min. inhibition, % at 5 µM. actives 1.5% (n = 330,000). AID 434973;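 active = inhibition above about 50% at the single test dose, limit read from the data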;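 note: plate controls were DMSO with enzyme for no effect and no enzyme buffer wells for full effect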
SENP8 block-2: SENP8 protease inhibition; Q96LD8; purified SENP8, Z-RLRGG-aminoluciferin cleavage, luminescence; inhibition, % at 10 µM; actives 1.2% (n = 330,000); in the data active = inhibition above about 50%
SENP8 confirm: confirmation of human SENP8 protease inhibitors; shares compounds with SENP7 inh; inhibition, % at 12.5 µM; actives 40% (n = 6,200); AID 488912; Recombinant SENP8, Z-RLRGG-aminoluciferin luminescence, 60 min;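 active = mean inhibition across replicates above about 50%, limit read from the data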
SENP6 confirm: confirmation of human SENP6 protease inhibitors | actives 58% (n = 6,200) | AID 488915 | inhibition, % at 12.5 µM | shares compounds with SENP7 inh | recombinant SENP6, Z-RLRGG-aminoluciferin luminescence
SENP7 confirm: confirmation of human SENP7 protease inhibitors; shares compounds with SENP7 inh; recombinant SENP7, Z-RLRGG-aminoluciferin luminescence, 40 min; inhibition, % at 12.5 µM; actives 69% (n = 6,200); AID 488917
Casp3 SENP sel: inhibits human caspase-3 in SENP selectivity test; shares compounds with SENP7 inh; purified caspase-3, Z-DEVD-aminoluciferin luminescence, 60 min; inhibition, % at 12.5 µM; actives 60% (n = 6,200); AID 488918;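 active = mean inhibition above about 50%, limit read from the data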;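 note: plate controls were enzyme with DMSO for no effect and wells without caspase-3 for full effect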
Target sequence (P42574 28-227 limits assumed): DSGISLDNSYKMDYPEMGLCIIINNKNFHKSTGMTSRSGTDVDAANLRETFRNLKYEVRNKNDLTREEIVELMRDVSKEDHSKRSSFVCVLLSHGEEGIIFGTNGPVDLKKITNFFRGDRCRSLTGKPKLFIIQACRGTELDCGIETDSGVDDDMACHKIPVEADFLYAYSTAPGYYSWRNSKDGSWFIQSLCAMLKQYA
SENP luc ctr: interferes with luciferase luminescence in SENP counter-screen | Pre-incubated SENP8/Z-RLRGG-aminoluciferin, luciferase luminescence interference | actives 39% (n = 6,200) | inhibition, % at 12.5 µM | shares compounds with SENP7 inh | AID 488919;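 active = mean inhibition above about 50% when retested at one dose, limit read from the data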;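 note: plate controls were DMSO wells with completed reaction for no effect and substrate without enzyme for full effect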
An asterisk follows results filed as active; / = no result given. Only some compounds are listed: those with a hit (about 3% of all), similar ones and a draw of the others.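 Rule for the calls, unless noted: active = mean inhibition above about 50% in the one-dose retest (limit read from the data); inactive = the rest.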

SMILES	SENP6 inh	Apaf-1 inh	UBC13 inh	SENP8 block-1	SENP7 inh	SENP8 block-2	SENP8 confirm	SENP6 confirm	SENP7 confirm	Casp3 SENP sel	SENP luc ctr
O=C(CN1C(=O)c2ccccc2S1(=O)=O)c1ccc(Cl)cc1Cl	67*	4	-6	-2	8	72*	73*	77*	84*	50*	9
O=C(O)CSCc1nc2scc(-c3ccccc3)c2c(=O)[nH]1	-8	15	-4	3	-9	-4	/	/	/	/	/
O=C1C=C(c2ccc(CO)cc2)C[C@@H](c2ccc(F)cc2)C1	/	/	/	8	/	/	/	/	/	/	/
O=C(/C=C/c1ccco1)Nc1ccc(N2CCCC2)cc1	63*	8	-4	28	68*	43	39	32	57*	21	27
Cc1ccc(C(=O)Nc2cccc(C(=O)O)c2)cc1S(=O)(=O)N1CCOCC1	61*	-1	-5	8	-4	57*	73*	68*	89*	50*	28
Oc1ccc(Nc2ncnc3c2oc2ccccc23)cc1	9	10	7	-20	3	3	/	/	/	/	/
COC(=O)N1CCC2CC1c1c(Cl)cccc12 (stereo not given)	/	/	/	14	/	/	/	/	/	/	/
c1cncc(-c2nc3ccccc3s2)c1	46	5	-4	14	46	10	/	/	/	/	/
N/C(=N\OC(=O)c1ccco1)c1ccc(Cl)cc1	94*	-10	9	5	88*	79*	23	12	30	38	30
Cc1cc(C)cc(OCC(=O)NNC(=O)c2cc(C)[nH]n2)c1	12	7	2	-13	10	-1	/	/	/	/	/
CSc1ccc(C(O)c2ncc(-c3ccc(F)cc3)[nH]2)cc1 (stereo not given)	/	/	/	-2	/	/	/	/	/	/	/
O=C(c1ccc([N+](=O)[O-])cc1[N+](=O)[O-])N1CCc2ccccc21	3	-11	-8	18	4	6	/	/	/	/	/
Cc1ccc(C(=O)CSc2nc(N)cc(=O)[nH]2)cc1C	3	5	2	2	-3	-5	/	/	/	/	/
COC(=O)C(C(=O)OC)c1ccccc1NS(=O)(=O)c1c(C)cc(C)cc1C	/	/	/	20	/	/	/	/	/	/	/
c1ccc(COc2ccc(OCCCn3cncn3)cc2)cc1	73*	6	-3	24	77*	52*	74*	73*	89*	77*	74*
COc1cccc(-c2csc(N3CCN(CC(=O)NNC(=O)c4ccc(Br)cc4)CC3)n2)c1	-3	6	-2	5	101*	2	-8	-5	3	2	-6
Cc1cc(C(=O)CSc2nc(N)cc(=O)[nH]2)ccc1F	7	-3	3	20	1	90*	2	4	3	-4	1
CCCC(=O)Nc1ccc(C(=O)Nc2cccc(OC)c2)cc1	13	-7	-2	7	41	31	/	/	/	/	/
N#Cc1c(NC(=O)COC(=O)c2ccc(F)cc2)sc2c1CCC2	-4	-8	-5	-4	51*	1	-5	-4	2	10	8
C=CCn1c(/N=C/c2ccc(N(C)C)cc2)nc2ccccc21	77*	3	-9	6	6	71*	81*	78*	94*	75*	85*
CC(=O)Oc1c(C)cc(Cl)cc1C(=O)Nc1ccc([N+](=O)[O-])cc1Cl	84*	-3	-4	18	98*	24	9	8	10	24	14
CCOc1ccc(/C=N/Nc2ccccn2)cc1	84*	2	-14	10	95*	91*	63*	94*	102*	65*	12
